# Data: ChEMBL document CHEMBL4251630, “Hydroxymethyl bioisosteres of phenolic GluN2B-selective NMDA receptor antagonists: Design, synthesis and pharmacological evaluation” (Eur J Med Chem, 2018)
# Tests used:
# [1] = target: T1, Glutamate receptor ionotropic, NMDA 2B (Homo sapiens, UniProt Q13224); assay: Displacement of [3H]Ifenprodil from GluN2B receptor (unknown origin) expressed in mouse L(tk-) cell membranes incubated for 120 mins measured for 5 mins by scintillation counting method
# [2] = (§1) Antagonist activity at GluN2B/GluN1a receptor (unknown origin) expressed in mouse L(tk-) cells assessed as cytoprotection against glycine/(S)-glutamate-induced cell death preincubated for 30 mins followed by glycine/(S)-glutamate addition measured after 6 hrs by LDH assay; type: cell-based; details: Homo sapiens, LTK
# Outline: (§2)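 L(tk-) cells co-expressing GluN1a/GluN2B (1:5), dexamethasone-induced. Wells blocked with DMEM/1 % BSA. Cells preincubated with test compound at 5 concentrations (e.g. 4 x 10-5 to 10-9 mol/L), in at least triplicate, 30 min at 37 °C. Glutamate/glycine (20 µM each, solution) then added for 6 h at 37 °C. Supernatant LDH measured by diaphorase/lactate/NAD+/INT mix, 45 min at 37 °C, absorbance 485 nm. (S)-ketamine 4 x 10-5 mol/L was the positive control.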
# [3] = Selectivity ratio of Ki for sigma-1 receptor in guinea pig brain cortex membranes to Ki for GluN2B receptor (unknown origin) expressed in mouse L(tk-) cell membranes; type: cell-based
# [4] = target: T2, Sigma intracellular receptor 2 (Rattus norvegicus, UniProt Q5U3Y7); assay: Displacement of [3H]-di-o-tolylguanidine from sigma-2 receptor in rat liver membranes incubated for 120 mins measured for 5 mins by scintillation counting method; type: cell membranes, Membrane
# T2 sequence (Q5U3Y7 whole entry): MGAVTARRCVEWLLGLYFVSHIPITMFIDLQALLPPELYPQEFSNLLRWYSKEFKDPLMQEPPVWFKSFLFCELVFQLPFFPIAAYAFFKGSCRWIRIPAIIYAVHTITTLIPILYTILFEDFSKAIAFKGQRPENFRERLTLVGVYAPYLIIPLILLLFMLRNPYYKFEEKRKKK
# [5] = target: Sigma non-opioid intracellular receptor 1 (Cavia porcellus, UniProt Q60492); assay: Displacement of [3H]-(+)-pentazocine from sigma-1 receptor in guinea pig brain cortex membranes incubated for 120 mins measured for 5 mins by scintillation counting method; type: cell membranes
# Sequence of Sigma non-opioid intracellular receptor 1 (Q60492 whole entry): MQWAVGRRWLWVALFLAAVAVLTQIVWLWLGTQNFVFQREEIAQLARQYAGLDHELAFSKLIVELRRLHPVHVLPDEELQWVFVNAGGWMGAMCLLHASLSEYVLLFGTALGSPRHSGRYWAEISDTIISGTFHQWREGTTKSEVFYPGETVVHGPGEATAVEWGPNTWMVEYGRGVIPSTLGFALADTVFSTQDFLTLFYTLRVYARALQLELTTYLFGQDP
# Sus scrofa = organism: Sus scrofa; assay: Displacement of [3H]-(+)-MK-801 from NMDA receptor PCP binding site in pig brain cortex membranes at 1 uM incubated for 120 mins measured for 5 mins by scintillation counting method relative to control; type: cell membranes
# Outline: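 Pig brain cortex membranes, about 100 µg protein, with 2 nM [3H]-(+)-MK-801 in 5 mM TRIS/1 mM EDTA, pH 7.5, at rt for 120 min. Test compound at 1 µM, in duplicate. Non-specific binding defined with 10 µM unlabeled (+)-MK-801. Filtration on polyethylenimine-soaked filtermats, then [3H] scintillation counting for 5 min per well. Value given as % inhibition of radioligand binding.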
# [6] = Selectivity ratio of Ki for sigma-2 receptor in rat liver membranes to Ki for GluN2B receptor (unknown origin) expressed in mouse L(tk-) cell membranes; type: cell-based
# Homo sapiens = organism: Homo sapiens; assay: as §1; type: cell-based; outline: as §2
# [7] = target: T1, Glutamate receptor ionotropic, NMDA 2B; assay: Displacement of [3H]Ifenprodil from GluN2B receptor (unknown origin) expressed in mouse L(tk-) cell membranes
# Outline: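 Dexamethasone-induced (4 µM, with 4 µM ketamine, 24 h) GluN1a/GluN2B L(tk-) cell membranes, about 20 µg protein. […] Filtration and 5-min [3H] counting. Ki by Cheng-Prusoff (Kd 7.6 nM). Mean ± SEM of three experiments, or a single run for weak binders.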
# T1 sequence (Q13224 whole entry): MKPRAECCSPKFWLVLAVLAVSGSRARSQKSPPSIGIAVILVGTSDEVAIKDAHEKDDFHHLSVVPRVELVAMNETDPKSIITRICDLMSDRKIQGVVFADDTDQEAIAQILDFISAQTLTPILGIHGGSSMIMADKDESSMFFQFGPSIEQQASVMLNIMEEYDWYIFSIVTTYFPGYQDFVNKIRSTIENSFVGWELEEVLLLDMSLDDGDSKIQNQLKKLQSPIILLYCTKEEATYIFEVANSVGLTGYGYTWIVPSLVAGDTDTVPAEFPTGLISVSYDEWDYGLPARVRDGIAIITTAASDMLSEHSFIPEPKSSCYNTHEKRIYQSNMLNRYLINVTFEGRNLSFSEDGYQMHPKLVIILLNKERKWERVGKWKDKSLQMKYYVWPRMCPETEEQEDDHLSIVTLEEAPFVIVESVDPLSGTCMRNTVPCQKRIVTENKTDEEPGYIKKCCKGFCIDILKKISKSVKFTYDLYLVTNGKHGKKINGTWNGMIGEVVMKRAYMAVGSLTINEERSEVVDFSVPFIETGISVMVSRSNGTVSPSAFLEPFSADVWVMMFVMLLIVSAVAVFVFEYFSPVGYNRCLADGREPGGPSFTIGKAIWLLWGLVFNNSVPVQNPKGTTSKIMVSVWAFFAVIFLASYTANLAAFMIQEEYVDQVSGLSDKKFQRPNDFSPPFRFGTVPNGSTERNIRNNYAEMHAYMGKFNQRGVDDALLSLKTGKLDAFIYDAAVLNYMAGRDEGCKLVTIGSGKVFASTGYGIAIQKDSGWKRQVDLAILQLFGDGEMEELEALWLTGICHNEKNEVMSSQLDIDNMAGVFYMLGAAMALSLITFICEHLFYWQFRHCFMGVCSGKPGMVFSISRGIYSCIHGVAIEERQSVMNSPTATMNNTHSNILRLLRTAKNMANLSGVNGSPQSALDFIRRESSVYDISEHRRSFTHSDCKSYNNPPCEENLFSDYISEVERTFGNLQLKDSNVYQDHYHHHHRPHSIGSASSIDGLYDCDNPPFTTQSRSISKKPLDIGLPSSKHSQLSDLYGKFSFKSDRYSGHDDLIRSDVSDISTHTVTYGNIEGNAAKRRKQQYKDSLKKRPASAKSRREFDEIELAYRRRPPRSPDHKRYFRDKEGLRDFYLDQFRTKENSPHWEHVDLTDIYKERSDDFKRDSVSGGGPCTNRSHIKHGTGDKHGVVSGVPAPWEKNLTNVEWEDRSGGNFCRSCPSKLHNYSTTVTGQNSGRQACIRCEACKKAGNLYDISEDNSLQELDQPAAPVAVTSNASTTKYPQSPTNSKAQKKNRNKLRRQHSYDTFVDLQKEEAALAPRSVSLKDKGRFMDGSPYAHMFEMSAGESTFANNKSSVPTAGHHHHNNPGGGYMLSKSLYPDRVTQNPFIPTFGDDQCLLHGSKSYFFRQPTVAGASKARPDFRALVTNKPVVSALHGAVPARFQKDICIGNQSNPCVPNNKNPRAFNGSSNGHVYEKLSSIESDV
SMILES,Ki [1],Ki [4],Ki [5],inhibition (Sus scrofa),Ki [7],IC50 [2],Ratio Ki [3],Ratio Ki [6],inhibition (Homo sapiens)
C[C@@H](CN1CCC(Cc2ccccc2)CC1)[C@@H](O)c1ccc(O)cc1,173 nM,–,–,–,–,18 nM,–,–,–
OCc1ccc2c(c1)CCC(NCCCc1ccccc1)CC2 (stereo not drawn),101 nM,592 nM,565 nM,0%,–,5200 nM,5 to 6,5 to 6,Dose-dependent effect
COc1ccc2c(c1)CC[C@@H](NCCCc1ccccc1)C[C@H]2O (relative stereo),–,–,–,–,16 nM,–,–,–,–
CC(C(O)c1ccc(O)cc1)N1CCC(Cc2ccccc2)CC1 (stereo not drawn) [IFENPRODIL],–,–,–,–,–,590 nM,–,–,–

# Continued, in another order:
Ki [1],Ki [4],Ki [5],inhibition (Sus scrofa),Ki [7],SMILES,IC50 [2],Ratio Ki [3],Ratio Ki [6],inhibition (Homo sapiens)
186 nM,271 nM,41 nM,0%,–,OCc1ccc2c(c1)CCC(NCCCCc1ccccc1)CC2 (stereo not drawn),> 100000 nM,4,–,–
–,96 nM,211 nM,25%,21 nM,Oc1ccc2c(c1)CCC(NCCCCc1ccccc1)CC2 (stereo not drawn),3000 nM,–,–,–
–,32 nM,123 nM,0%,28 nM,Oc1ccc2c(c1)CCC(NCCCc1ccccc1)CC2 (stereo not drawn),25000 nM,–,–,–
